{"source": "ChEMBL document CHEMBL3425433", "about": "“Discovery of bicyclic pyrazoles as class III histone deacetylase SIRT1 and SIRT2 inhibitors” (Bioorg Med Chem Lett, 2015)", "molecular_target": "T1, NAD-dependent protein deacetylase sirtuin-1 (Homo sapiens) (UniProt Q96EB6)", "T1 sequence (whole entry)": "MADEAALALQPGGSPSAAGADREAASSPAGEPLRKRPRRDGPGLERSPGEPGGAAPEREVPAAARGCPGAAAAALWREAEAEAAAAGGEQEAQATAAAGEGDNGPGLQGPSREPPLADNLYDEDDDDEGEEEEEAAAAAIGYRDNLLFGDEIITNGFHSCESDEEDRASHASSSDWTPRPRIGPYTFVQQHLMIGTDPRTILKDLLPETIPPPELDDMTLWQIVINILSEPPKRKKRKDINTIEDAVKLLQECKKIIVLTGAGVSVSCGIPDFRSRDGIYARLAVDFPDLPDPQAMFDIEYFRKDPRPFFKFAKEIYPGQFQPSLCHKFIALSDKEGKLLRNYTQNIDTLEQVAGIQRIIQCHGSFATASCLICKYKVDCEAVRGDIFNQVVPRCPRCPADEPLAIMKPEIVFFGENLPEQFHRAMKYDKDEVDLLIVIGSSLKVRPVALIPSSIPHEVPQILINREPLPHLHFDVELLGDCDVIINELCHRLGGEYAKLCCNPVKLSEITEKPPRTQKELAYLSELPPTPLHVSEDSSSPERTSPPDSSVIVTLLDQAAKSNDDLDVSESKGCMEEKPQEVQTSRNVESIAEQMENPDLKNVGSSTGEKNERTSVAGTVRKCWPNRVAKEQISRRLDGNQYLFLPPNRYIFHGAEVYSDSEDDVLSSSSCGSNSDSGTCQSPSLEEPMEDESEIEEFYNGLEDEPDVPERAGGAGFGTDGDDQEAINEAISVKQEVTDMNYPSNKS", "assay": "Inhibition of SIRT1-mediated endogenous p53 deacetylase activity in human Namalwa cells assessed as concentration required to […] to twice the basal level after 3 hrs by ELISA", "type": "cell-based", "procedure,_shortened": "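Namalwa cells, 50,000/well, were exposed 3 h at 37 °C, 5% CO2, to 0.005–50 µM final (0.95% DMSO). Lysates were ELISA-captured on anti-p53 (DO-1), probed overnight with anti-acetyl-Lys382-p53, then HRP conjugate and Amplex Red (15 min; ex 550/em 610 nm). IC2xB is the concentration doubling basal (lowest) fluorescence. Means of three experiments.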", "data": [{"smiles": "NC(=O)C1CCCc2c1[nH]c1ccc(Cl)cc21", "note": "(racemic)", "values": [{"measurement": "INH", "result": 0.6, "unit": "µM"}]}]}
